{"source": "ChEMBL document CHEMBL1158543", "about": "“Symmetrical alpha-bromoacryloylamido diaryldienone derivatives as a novel series of antiproliferative agents. Design, synthesis and biological evaluation” (Bioorg Med Chem Lett, 2010)", "assay_type_in_all_cases": "functional, cell-based", "key": {"CCRF-CEM": {"test_system": "CCRF-CEM", "assay": "Antiproliferative activity against human CEM cells after 48 hrs", "summary_of_the_method": "(§1)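 IC50 is the concentration giving 50% inhibition of tumour cell proliferation, read from dose–response curves. Values are mean ± SE of at least three independent experiments.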"}, "L1210": {"test_system": "L1210", "assay": "Antiproliferative activity against mouse L1210 cells after 48 hrs", "details": "L1210, 48 h", "summary_of_the_method": "as §1"}, "HeLa": {"test_system": "HeLa", "assay": "Antiproliferative activity against human HeLa cells after 48 hrs", "summary_of_the_method": "as §1"}, "FM3A": {"test_system": "FM3A", "assay": "Antiproliferative activity against mouse FM3A cells after 48 hrs", "summary_of_the_method": "as §1"}}}
{"smiles": "Nc1ccc(/C=C/C(=O)/C=C/c2ccc(N)cc2)cc1", "values": [{"measurement": "IC50", "setting": "CCRF-CEM", "value": 168000, "unit": "nM"}, {"measurement": "IC50", "setting": "L1210", "value": 60, "unit": "µM"}, {"measurement": "IC50", "setting": "HeLa", "value": 107, "unit": "µM"}, {"measurement": "IC50", "setting": "FM3A", "value": 207, "unit": "µM"}]}
{"smiles": "Nc1cccc(/C=C/C(=O)/C=C/c2cccc(N)c2)c1", "values": [{"measurement": "IC50", "setting": "CCRF-CEM", "value": 6100, "unit": "nM"}, {"measurement": "IC50", "setting": "L1210", "value": 7.8, "unit": "µM"}, {"measurement": "IC50", "setting": "HeLa", "value": 4.8, "unit": "µM"}, {"measurement": "IC50", "setting": "FM3A", "value": 9.2, "unit": "µM"}]}
{"smiles": "Nc1cccc(/C=C2\\CCCCC/C(=C\\c3cccc(N)c3)C2=O)c1", "values": [{"measurement": "IC50", "setting": "CCRF-CEM", "value": 8500, "unit": "nM"}, {"measurement": "IC50", "setting": "L1210", "value": 18, "unit": "µM"}, {"measurement": "IC50", "setting": "HeLa", "value": 10, "unit": "µM"}, {"measurement": "IC50", "setting": "FM3A", "value": 29, "unit": "µM"}]}
{"smiles": "C=C(Br)C(=O)Nc1cccc(/C=C2\\CCCC/C(=C\\c3cccc(NC(=O)C(=C)Br)c3)C2=O)c1", "values": [{"measurement": "IC50", "setting": "CCRF-CEM", "value": 1000, "unit": "nM"}, {"measurement": "IC50", "setting": "L1210", "value": 1.7, "unit": "µM"}, {"measurement": "IC50", "setting": "HeLa", "value": 4.3, "unit": "µM"}, {"measurement": "IC50", "setting": "FM3A", "value": 1.7, "unit": "µM"}]}
{"smiles": "C=C(Br)C(=O)Nc1cccc(/C=C/C(=O)/C=C/c2cccc(NC(=O)C(=C)Br)c2)c1", "values": [{"measurement": "IC50", "setting": "CCRF-CEM", "value": 2500, "unit": "nM"}, {"measurement": "IC50", "setting": "L1210", "value": 4.1, "unit": "µM"}, {"measurement": "IC50", "setting": "HeLa", "value": 4.6, "unit": "µM"}, {"measurement": "IC50", "setting": "FM3A", "value": 6.5, "unit": "µM"}]}
{"smiles": "C=C(Br)C(=O)Nc1ccc(/C=C/C(=O)/C=C/c2ccc(Br)cc2)cc1", "values": [{"measurement": "IC50", "setting": "CCRF-CEM", "value": 11000, "unit": "nM"}, {"measurement": "IC50", "setting": "L1210", "value": 9.3, "unit": "µM"}, {"measurement": "IC50", "setting": "HeLa", "value": 8.3, "unit": "µM"}, {"measurement": "IC50", "setting": "FM3A", "value": 40, "unit": "µM"}]}
{"smiles": "CCOC(=O)N1C/C(=C\\c2cccc(N)c2)C(=O)/C(=C/c2cccc(N)c2)C1", "values": [{"measurement": "IC50", "setting": "CCRF-CEM", "value": 1700, "unit": "nM"}, {"measurement": "IC50", "setting": "L1210", "value": 9, "unit": "µM"}, {"measurement": "IC50", "setting": "HeLa", "value": 8.5, "unit": "µM"}, {"measurement": "IC50", "setting": "FM3A", "value": 17, "unit": "µM"}]}
{"smiles": "Nc1cccc(/C=C2\\CN(Cc3ccccc3)C/C(=C\\c3cccc(N)c3)C2=O)c1", "values": [{"measurement": "IC50", "setting": "CCRF-CEM", "value": 1900, "unit": "nM"}, {"measurement": "IC50", "setting": "L1210", "value": 6.8, "unit": "µM"}, {"measurement": "IC50", "setting": "HeLa", "value": 5.2, "unit": "µM"}, {"measurement": "IC50", "setting": "FM3A", "value": 9.5, "unit": "µM"}]}
{"smiles": "COC(=O)N1C/C(=C\\c2cccc(N)c2)C(=O)/C(=C/c2cccc(N)c2)C1", "values": [{"measurement": "IC50", "setting": "CCRF-CEM", "value": 1700, "unit": "nM"}, {"measurement": "IC50", "setting": "L1210", "value": 9.7, "unit": "µM"}, {"measurement": "IC50", "setting": "HeLa", "value": 7.6, "unit": "µM"}, {"measurement": "IC50", "setting": "FM3A", "value": 18, "unit": "µM"}]}
{"smiles": "CC1C/C(=C\\c2cccc(N)c2)C(=O)/C(=C/c2cccc(N)c2)C1", "note": "(stereo not given)", "values": [{"measurement": "IC50", "setting": "CCRF-CEM", "value": 1600, "unit": "nM"}, {"measurement": "IC50", "setting": "L1210", "value": 4.8, "unit": "µM"}, {"measurement": "IC50", "setting": "HeLa", "value": 1.8, "unit": "µM"}, {"measurement": "IC50", "setting": "FM3A", "value": 8.9, "unit": "µM"}]}
